Bioassay records: PubChem, The Scripps Research Institute Molecular Screening Center
GalR3 antag: antagonists of human GalR3 | HEK293 GalR3-CNG cAMP membrane potential fluorescence; galR3 body fused to GalR1 C-terminus | 360,000 tested, 0.44% active | inhibition, % at 3 µM | O60755;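 active = inhibition above the screen-wide average plus 3 SD, cut at about 13% in these data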;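 note: forskolin and galanin both at EC90 stimulate the cells; cAMP rise reported by CNG channel membrane potential dye signal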
Target sequence (O60755 1-299 limits assumed): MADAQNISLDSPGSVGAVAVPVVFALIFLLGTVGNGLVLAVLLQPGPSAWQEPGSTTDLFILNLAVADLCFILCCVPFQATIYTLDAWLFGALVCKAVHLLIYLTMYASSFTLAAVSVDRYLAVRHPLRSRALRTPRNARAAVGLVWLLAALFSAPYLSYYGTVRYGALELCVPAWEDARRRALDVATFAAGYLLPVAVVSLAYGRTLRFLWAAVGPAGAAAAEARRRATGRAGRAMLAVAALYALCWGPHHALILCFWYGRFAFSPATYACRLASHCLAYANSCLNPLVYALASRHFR
CHO parental Ca: counter-screen for OX1R antagonists: effect in parental CHO cells | parental CHO-K1, ATP-induced calcium, Fluo-8 fluorescence | inhibition, % at 5.6 µM | AID 463079 | 330,000 tested, 0.63% active;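 active = inhibition above that plate's mean sample inhibition plus 3 SD, cut at about 26% in these data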
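Test system: untransfected parental CHO cell line; also added: ATP stimulus; dosing: 5.6 µM, single dose; signal: calcium-sensitive Fluo-8 fluorescence; measure: percent inhibition of ATP-evoked calcium rise, normalized to controls; benchmarks: low control ATP plus DMSO, high control DMSO only; replication: one well per compound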
GPR7 antagonist: human neuropeptides B/W receptor 1 antagonism | inhibition, % at 4.4 µM | GPR7-expressing cells, fluorescence antagonist assay | 290,000 tested, 1.1% active; in the data active = inhibition above about 16%, passing the limit was not always enough;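 note: cells stimulated with the agonist NPW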
Target sequence (P48145 whole entry, looked up): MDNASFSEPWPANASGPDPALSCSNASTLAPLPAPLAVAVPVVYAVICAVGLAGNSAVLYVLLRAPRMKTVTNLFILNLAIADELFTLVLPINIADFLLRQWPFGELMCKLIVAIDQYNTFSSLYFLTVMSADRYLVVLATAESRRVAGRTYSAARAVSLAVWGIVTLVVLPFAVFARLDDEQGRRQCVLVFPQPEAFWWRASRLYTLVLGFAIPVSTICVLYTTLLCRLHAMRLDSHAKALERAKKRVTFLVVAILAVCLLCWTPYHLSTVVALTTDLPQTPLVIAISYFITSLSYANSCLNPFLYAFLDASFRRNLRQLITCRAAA
OX1R antag-1: blocks the human orexin 1 receptor; 330,000 tested, 1.8% active; inhibition, % at 6.6 µM; O43613; AID 485270; OX1R-expressing cells, FRET antagonist read-out; in the data active = inhibition mostly above about 38%, no sharp cut-off; inactive = mostly below about 40%
OX1R antag-2: blocks the human orexin 1 receptor; CHO/OX1R cells, Fluo-8 calcium fluorescence, orexin A; O43613; 330,000 tested, 0.43% active; inhibition, % at 5 µM;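 active = inhibition above its plate's threshold, mean inhibition of all tested compounds on the plate plus 3 SD, cut at about 37% in these data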
Numbers stand for hits; n = inactive; x = no result given; ! = a repeat was not active. Rows were chosen to be rich in hits. Some 3.1% of all compounds tested hit in one or more screens of this group.

SMILES | GalR3 antag | CHO parental Ca | GPR7 antagonist | OX1R antag-1 | OX1R antag-2
COc1ccc(Nc2c(-c3ccc(C)cc3)nc3cnccn23)cc1 | n | n | 17 | n | n
Cn1c(N)c(N=Cc2ccccc2)c(=O)n(C)c1=O | n | x | x | x | x
CC(C)N(Cc1nc(-c2ccccc2)no1)C(=O)COc1ccccc1 | x | n | n | n | n
O=C(OCC#CCSc1nnc(-c2cccc3ccccc23)o1)c1cccs1 | n | n | n | 56 | n
CC(C)CNC(=O)C(=O)Nc1cc2c3c(c1)C(C)C(=O)N3CCC2 (stereo not given) | n | n | n | n | n
CCOC(=O)c1cccc(NC(=O)C2CCCN2S(=O)(=O)c2cccc3cccnc23)c1 (stereo not given) | n | n | n | n | n
CC(C)c1cc(-c2cc(C(=O)NCc3ccccc3)on2)nc(NCC2CC2)n1 | n | 44.2 | x | n | 62.1
c1ccc(-c2ccc(C(c3ccccc3)n3ccnc3)cc2)cc1 (stereo not given) | x | n | 36! | n | n
Cc1cc(/C=C2\C(=N)N3N=C(S(C)(=O)=O)SC3=NC2=O)c(C)n1Cc1ccccc1 | n | n | n | 57.9 | n
Cc1cc(N2CCCC2)nc(-c2ccccc2O)n1 | n | n | n | n | n
O=C(Nc1ncc(Cc2ccc(SC(F)F)cc2)s1)c1ccc(OC(F)F)cc1 | n | n | n | n | 61.1
Cc1ccc(S(=O)(=O)N2CC(CBr)=CCC2c2ccccc2)cc1 (stereo not given) | n | x | x | x | x
O=C(CN1C(=O)COc2ccc(S(=O)(=O)N3CCCCCC3)cc21)NCc1ccc(F)cc1 | n | n | n | n | n
Cc1c(/C=C/C(=O)c2ccccc2)cnn1C | n | n | n | 41.0 | n
COc1ccc(OCC(O)Cn2c(=N)n(CCN3CCOCC3)c3ccccc32)cc1 (stereo not given) | n | n | n | n | n
OC(CNCCc1ccccc1)COc1ccc(OCC(O)CNCCc2ccccc2)cc1 (stereo not given) | n | n | 32.5 | n | n
COC(=O)[C@]12C[C@H](CC(=O)NCCC(C)C)C(=O)N(Cc3ccccc3)C1=C[C@H](C1CCCC1)O[C@@H]2C | n | x | x | x | x
Cc1cc(C)n(CCc2nc(-c3cc4ccccc4o3)cs2)n1 | n | 38 | n | n | 55
Cc1cc(C)c(NC(=O)c2ccccc2CCc2ccccc2)c(C)c1 | n | n | n | 41 | n
CCCCOCCCNc1ncnc2c1[nH]c1ccccc12 | n | 43 | n | 52 | n
Nc1cc(C(=O)O)c(N)c2c1C(=O)c1ccccc1C2=O | x | n | n | 114.8 | n
CC1CC1C(=O)N1CCN(S(=O)(=O)c2cccc(F)c2)CC1 (stereo not given) | n | n | x | n | n
O=C(CSc1cn(CCNC(=O)c2cccs2)c2ccccc12)NCc1ccccc1 | x | n | n | 41 | n
CCOc1ccc(S(=O)(=O)NCCC(=O)NCc2cccnc2)cc1 | n | n | x | n | n
N#CC1(NC(=O)COC(=O)c2cc([N+](=O)[O-])ccc2N2CCOCC2)CCCCC1 | n | n | x | 52 | n
SMILES | GalR3 antag | CHO parental Ca | GPR7 antagonist | OX1R antag-1 | OX1R antag-2
CNc1nc(Cl)c(SC)c(NCc2cccc(OC)c2)n1 | n | n | n | n | n
Cc1ccc(C(=O)CN(CCC(=O)O)S(=O)(=O)c2ccc([N+](=O)[O-])cc2)cc1 | n | n | x | n | n
OC1CNc2c(ccc3ccccc23)C1 (stereo not given) | n | x | x | x | x
O=C1/C(=C\c2ccc(Br)o2)SC(=Nc2ccccc2)N1c1ccccc1 | n | n | n | 61.6 | n
CCN(Cc1ccccc1)C(=O)COC(=O)c1c(C)nsc1NC | n | n | x | 50.2 | n
COc1cc(/C=C(/C(=O)c2cccs2)c2nc3ccccc3[nH]2)ccc1O | n | n | n | n | n
CCc1ccc(S(=O)(=O)/N=C2\C=C(Nc3cccc(C(=O)O)c3)C(=O)c3ccccc32)cc1 | n | n | n | 45.6 | n
O=C1CSC(=Nc2cccc([N+](=O)[O-])c2)N1 | n | n | n | n | n
O=C(Nc1cccc(-c2csc(-c3ccccc3)n2)c1)c1cccs1 | n | n | n | 67 | n
CCN(CC)S(=O)(=O)c1cc(C(=O)n2cccn2)c(Cl)cc1Cl | n | n | 19 | n | n
CC1CN(C2=NC(=O)/C(=C/c3ccncc3)S2)CC(C)O1 (stereo not given) | n | n | n | 34 | n
Cc1ccn2cc(-c3cccc(NC(=O)c4cccs4)c3)nc2c1 | n | n | n | 75 | n
O=C(COc1ccc(-c2ccccc2)cc1)Nc1cccnc1 | n | 27.4 | x | n | 57.5
CCn1c(SCc2ccccc2F)nnc1-c1ccncc1 | n | n | n | n | n
CCOC(=O)C1CCCN(S(=O)(=O)c2cc(OCC(=O)NC3CCCCC3)c(C)cc2Cl)C1 (stereo not given) | n | n | n | n | n
CNCc1c(OCc2ccccc2)ccc2ccccc12 | n | n | n | n | n
COc1cccc(C(=O)N(Cc2nc(-c3ccc(C)cc3)no2)C(C)C)c1 | n | n | n | n | n
Cc1[nH][nH]c(=O)c1C(c1ccc(-c2cccc(C(=O)O)c2)o1)c1c(C)[nH][nH]c1=O | n | n | n | n | n
Cc1ccccc1C(=O)N[C@H](C(=O)N1CCC[C@H]1C(=O)NCCc1ccccc1Cl)C1CCCCC1 | n | x | x | x | x
CCCOC(=O)c1ccc(NC(=O)c2cc(Cl)ccc2OC)cc1 | n | n | n | 66 | n
Cc1cc(NC(=O)c2ccc(COc3ccccc3Cl)o2)no1 | n | 53 | n | n | n
Cc1cccc(N2CCN(C(=O)c3cc(COc4ccc(F)c(F)c4)on3)CC2)n1 | n | n | n | n | n
CCOC(=O)C1CCCN(C(=O)c2cccc(S(=O)(=O)N(C)c3ccc(C)cc3)c2)C1 (stereo not given) | n | n | x | 58 | n
O=C(NCCC1=CCCCC1)c1ccc([N+](=O)[O-])cc1 | n | n | n | n | n
Cc1ccc(C(c2nnnn2C(C)(C)C)N2CCN(C3CCCC3)CC2)cc1 (stereo not given) | n | n | n | n | n
SMILES | GalR3 antag | CHO parental Ca | GPR7 antagonist | OX1R antag-1 | OX1R antag-2
O=C(/C=C(\Nc1cccc(Cl)c1F)c1ccccc1)c1ccccc1 | n | x | x | x | x
Cc1ccc(-c2noc(CN(C(=O)Cc3ccccc3)C(C)C)n2)cc1 | n | n | n | 52.2 | n
CC(=O)c1ccc(N2CCN(c3ccccc3O)CC2)c([N+](=O)[O-])c1 | n | 44 | n | 79 | 63
Cc1cccc(C(=O)Nc2cccc3cccnc23)c1 | n | x | n | x | x
CC1CC(C)CN(C(=O)CNC(=O)c2ccc3ccccc3c2)C1 (stereo not given) | n | n | n | 74 | n
CCc1cccc(NC(=O)COC(=O)c2cc([N+](=O)[O-])ccc2N2CCOCC2)c1 | n | n | x | n | n
CC(=O)NCc1ccc(-c2csc(-c3cccs3)n2)cc1 | n | n | n | 63 | n
COC(=O)c1cc2c(c3c4cc(OC)ccc4n(S(=O)(=O)c4ccc(OC)cc4)c13)C(=O)N(C1CCCCC1)C2 | n | x | x | x | x
O=C(N/N=C/c1c[nH]c2ccccc12)c1ccc(Br)cc1 | n | n | n | n | n
